According to article PMC8637822 (RSC Chemical Biology, 2021):
pIC50, pKi: −log10 of the molar value. Where a SMILES comes first, the peptide text is derived from it. Bridges are numbered along the chain shown (N, C = ends). [ ]: non-standard residue; d: D form. Bip = N[C@@H](Cc1ccc(-c2ccccc2)cc1)C(=O)O; NMeS = CN[C@@H](CO)C(=O)O

Key:
SW-480 cells = experiment: WST-1 cell proliferation assay in SW-480 cells; format: cell-based; conditions: p53-mutant SW-480 cells, 24 hours
Method in brief: (§1)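 Cells were exposed for 24 h to varying concentrations of the synthesized macrocyclic peptide MDM2 inhibitors, and proliferation was read out by the WST-1 assay. The same test was run in MDM2-dependent SJSA-1 cells and in p53-mutant SW-480 cells, the latter as a control line. A small-molecule MDM2 inhibitor served as the positive control.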

[1] = test system: nuclear MDM2 in SJSA-1 cells; experiment: MDM2 immunofluorescence; format: cell-based; conditions: 4 hours
MDM2 = MDM2 (Homo sapiens, UniProt Q00987); experiment: TR-FRET competition; format: binding
Chain of MDM2 (Q00987 2-188): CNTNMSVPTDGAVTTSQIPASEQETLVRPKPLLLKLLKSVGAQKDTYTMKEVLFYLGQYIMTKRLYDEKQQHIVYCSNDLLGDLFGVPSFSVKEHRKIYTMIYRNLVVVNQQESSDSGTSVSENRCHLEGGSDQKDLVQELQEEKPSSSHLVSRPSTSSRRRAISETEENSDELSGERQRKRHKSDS

SJSA-1 cells [2] = experiment: WST-1 cell proliferation assay in SJSA-1 cells; format: cell-based; conditions: Homo sapiens, SJSA-1, 24 h, read-out: GI50 growth inhibition
Method in brief: as §1

MDM4 = biological target: T1, MDM4 (Homo sapiens, UniProt O15151); experiment: TR-FRET competition; format: binding; conditions: His(96) of MDM2 replaced by proline in MDM4
T1 sequence (O15151 2-185): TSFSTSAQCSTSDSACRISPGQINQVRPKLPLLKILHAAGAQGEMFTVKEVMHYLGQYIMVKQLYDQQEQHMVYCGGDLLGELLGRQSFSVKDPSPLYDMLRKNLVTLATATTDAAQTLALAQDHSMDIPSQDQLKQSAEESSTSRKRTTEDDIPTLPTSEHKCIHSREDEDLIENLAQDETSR

SJSA-1 cells [3] = experiment: SJSA-1 cellular assay; format: cell-based; conditions: tested up to 30 μM

For `CC(=O)N[C@@H](CSSC[C@H](N)C(=O)NCCOCCOCC(=O)NCCOCCOCC(=O)N[C@H]1CCCCNC(=O)CC[C@@H](C(N)=O)NC(=O)[C@H](CCCNC(=N)N)NC(=O)[C@@H](CCCNC(=N)N)NC(=O)[C@H](CCCNC(=N)N)NC(=O)[C@@H](CCCNC(=N)N)NC(=O)[C@H](CCCNC(=N)N)NC(=O)[C@@H](CCCNC(=N)N)NC(=O)[C@H](CCCNC(=N)N)NC(=O)[C@@H](CCCNC(=N)N)NC(=O)[C@H](CCCNC(=N)N)NC(=O)[C@@H](CCCNC(=N)N)NC1=O)C(=O)NCCCC[C@H](NC(=O)CNC(=O)[C@@H]1CSCC(=O)N[C@@H](Cc2ccccc2)C(=O)N[C@@H](CO)C(=O)N[C@@H](CC(=O)O)C(=O)N(C)[C@@H](CO)C(=O)N[C@@H](CO)C(=O)N[C@@H](CO)C(=O)N[C@@H](C(C)C)C(=O)N2CCC[C@H]2C(=O)N[C@@H](CC(N)=O)C(=O)N[C@@H](Cc2ccc(-c3ccccc3)cc2)C(=O)N[C@@H](Cc2ccc(-c3ccccc3)cc2)C(=O)N[C@@H](CCCNC(=N)N)C(=O)N[C@@H](CC(N)=O)C(=O)N1)C(N)=O` [CMR19-cR10], the growth inhibitory effect (SW-480 cells) was “no growth inhibition”.

With `CC(C)[C@@H]1NC(=O)[C@H](CO)NC(=O)[C@H](CO)NC(=O)[C@H](CO)N(C)C(=O)[C@H](CC(=O)O)NC(=O)[C@H](CO)NC(=O)[C@H](Cc2ccccc2)NC(=O)CSC[C@@H](C(=O)NCC(N)=O)NC(=O)[C@H](CC(N)=O)NC(=O)[C@H](CCCNC(=N)N)NC(=O)[C@H](C)NC(=O)[C@H](Cc2ccc(-c3ccccc3)cc2)NC(=O)[C@H](CC(N)=O)NC(=O)[C@@H]2CCCN2C1=O` [MMS95] ({CH2CO}-FSD[NMeS]SSVPN[Bip]ARNCG-NH2; thioether N-14) the “concentration-dependent enrichment of nuclear MDM2 (quantified fluorescence)” value ([1]; 0.4-10 µM) was “does not”, the “enrichment of MDM2 in the nuclei compared to the DMSO control” value ([1]; 37 °C, immunofluorescence) was “did not result in increased nuclear staining” and the pIC50 (MDM2) was under 5.00. The “binding to MDM2 in the TR-FRET assay” value (MDM2) was “no binding”.

`COc1cc2c(cc1OC(C)C)[C@H](c1ccc(Cl)cc1)N(c1ccc(N(C)C[C@H]3CC[C@H](N4CCN(C)C(=O)C4)CC3)cc1)C(=O)C2` [CGM097] showed a GI50 (SJSA-1 cells [2]) of about 1000 nM.

For `CC(C)[C@@H]1NC(=O)[C@H](CO)NC(=O)[C@H](CO)NC(=O)[C@H](CO)N(C)C(=O)[C@H](CC(=O)O)NC(=O)[C@H](CO)NC(=O)[C@H](Cc2ccccc2)NC(=O)CSC[C@@H](C(=O)NCC(N)=O)NC(=O)[C@H](CC(N)=O)NC(=O)[C@H](CCCNC(=N)N)NC(=O)[C@H](Cc2ccc(-c3ccccc3)cc2)NC(=O)[C@H](Cc2ccc(-c3ccccc3)cc2)NC(=O)[C@H](CC(N)=O)NC(=O)[C@@H]2CCCN2C1=O` [CMR19] ({CH2CO}-FSD[NMeS]SSVPN[Bip][Bip]RNCG-NH2; thioether N-14), the pIC50 (MDM2) was 9.74, the pKi (MDM2) was 9.82 and the “loss in affinity for MDM4 versus MDM2” value (MDM4) was “more than thousand fold loss in affinity”. The “cytotoxic response on SJSA-1 cells” value (SJSA-1 cells [3]) was “did not observe any cytotoxic response”.
